One assay has as its system Citrobacter freundii. The assay can be described thus: In vitro minimum inhibitory concentration was measured against Citrobacter freundii BS-16 (beta lactamase producer) strain. The assay is classed as functional. The gist of the method: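 MICs were determined by agar dilution with 2-fold dilutions giving final 128–0.0156 µg/mL, extended to 0.000977 µg/mL where needed. Streptococci were tested on brain heart infusion agar plus 20 units/mL catalase, Proteus on Mueller-Hinton with 3% agar, and others on Mueller-Hinton agar. Inocula were 100-fold-diluted overnight cultures, about 3 × 10^4 CFU/spot, read after overnight incubation at 36 °C.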

The next assay concerns Enterococcus faecalis. In words: In vitro minimum inhibitory concentration was measured against Enterococcus faecalis ATCC 29212 strain. The assay is classed as functional. The gist of the method: (§1)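 Streptococci were tested on brain heart infusion agar plus 20 units/mL catalase, Proteus on Mueller-Hinton with 3% agar, and others on Mueller-Hinton agar. Inocula were 100-fold-diluted overnight cultures, about 3 × 10^4 CFU/spot, read after overnight incubation at 36 °C.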

The subject of assay [1] is Klebsiella pneumoniae. The assay can be described thus: Tested for its efficacy against systemic murine infection caused by Klebsiella pneumoniae A. The assay is classed as functional. The gist of the method: (§2)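 CD1 Swiss albino mice (18-20 g) were infected intraperitoneally with 0.5 mL of diluted culture. Within 5 min they received 1.0 mL test solution subcutaneously at the dorsal neck, in dilutions spanning 250–0.05 mg/kg. P. aeruginosa groups received a second dose at 3 h. Groups were six mice. ED50 was calculated by Reed–Muench interpolation of cumulative survival.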

The test system of assay [2] is Klebsiella pneumoniae. The assay can be described thus: In vitro minimum inhibitory concentration was measured against Klebsiella pneumoniae A strain. The assay is classed as functional. Summed up: as §1
The next assay deals with Micrococcus luteus. In words: In vitro minimum inhibitory concentration was measured against Micrococcus luteus ATCC 9341 strain. The assay is classed as functional. Summed up:
as §1

In the next assay the test system is Proteus mirabilis. In words: In vitro minimum inhibitory concentration was measured against Proteus mirabilis 90 strain. The assay is classed as functional. Summed up:
as §1

In another assay the test system is Pseudomonas aeruginosa. In words: Tested for its efficacy against systemic murine infection caused by Pseudomonas aeruginosa 8780. The assay is classed as functional. The gist of the method:
as §2

For assay [3], the system named is Serratia marcescens. The assay can be described thus: In vitro minimum inhibitory concentration was measured against Serratia marcescens 1071(beta lactamase producer) strain. The assay is classed as functional. Summed up:
as §1

Assay [4] has as its system Streptococcus pneumoniae. The assay can be described thus: Tested for its efficacy against systemic murine infection caused by Streptococcus pneumoniae 6301. The assay is classed as functional. Summed up:
as §2

Assay [5] has as its system Serratia marcescens. The assay can be described thus: Tested for its efficacy against systemic murine infection caused by Serratia marcescens SM. The assay is classed as functional. Summed up:
as §2

The test system of assay [6] is Staphylococcus aureus. In words: In vitro minimum inhibitory concentration was measured against Staphylococcus aureus 67-0 (Methicillin resistant) strain. The assay is classed as functional.
In assay [7] the test system is Staphylococcus aureus. The assay can be described thus: In vitro minimum inhibitory concentration was measured against Staphylococcus aureus 753 (Methicillin resistant) strain. The assay is classed as functional.
Assay [8] relates to Streptococcus pneumoniae. In words: In vitro minimum inhibitory concentration was measured against Streptococcus pneumoniae 6301 strain. The assay is classed as functional. Summed up: as §1
The test system of assay [9] is Staphylococcus aureus. The assay can be described thus: Tested for its efficacy against systemic murine infection caused by Staphylococcus aureus smith. The assay is classed as functional. Summed up: as §2
For a further assay, the system named is Streptococcus pyogenes. In words: In vitro minimum inhibitory concentration was measured against Streptococcus pyogenes 4 strain. The assay is classed as functional. The gist of the method: as §1
For assay [10], the target named is T1, Penicillin-binding protein 1A (Escherichia coli K-12) (UniProt P02918).
T1 sequence (whole entry): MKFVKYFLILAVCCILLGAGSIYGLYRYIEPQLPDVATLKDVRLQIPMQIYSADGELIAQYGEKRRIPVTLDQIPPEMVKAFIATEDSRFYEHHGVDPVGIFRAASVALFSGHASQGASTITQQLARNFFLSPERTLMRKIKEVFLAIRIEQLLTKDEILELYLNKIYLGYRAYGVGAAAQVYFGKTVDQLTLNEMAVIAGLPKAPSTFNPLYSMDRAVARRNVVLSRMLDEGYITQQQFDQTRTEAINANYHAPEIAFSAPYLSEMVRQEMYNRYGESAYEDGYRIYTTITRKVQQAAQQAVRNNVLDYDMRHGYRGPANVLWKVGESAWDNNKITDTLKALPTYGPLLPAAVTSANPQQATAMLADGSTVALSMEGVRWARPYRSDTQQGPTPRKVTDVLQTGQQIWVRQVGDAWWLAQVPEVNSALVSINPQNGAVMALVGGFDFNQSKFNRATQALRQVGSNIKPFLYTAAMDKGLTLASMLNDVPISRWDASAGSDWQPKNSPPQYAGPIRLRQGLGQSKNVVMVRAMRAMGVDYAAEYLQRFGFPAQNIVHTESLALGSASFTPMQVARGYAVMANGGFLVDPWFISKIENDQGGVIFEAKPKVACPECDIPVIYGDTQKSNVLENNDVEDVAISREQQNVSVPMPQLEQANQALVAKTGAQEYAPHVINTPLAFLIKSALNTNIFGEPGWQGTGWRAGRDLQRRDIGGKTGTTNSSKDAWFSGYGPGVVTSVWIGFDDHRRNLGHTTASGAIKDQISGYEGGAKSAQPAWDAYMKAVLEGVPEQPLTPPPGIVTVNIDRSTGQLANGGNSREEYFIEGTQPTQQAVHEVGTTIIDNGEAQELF
The assay can be described thus: Affinity against penicillin binding protein 1a of Escherichia coli UB1005 (DC0) was evaluated. Summed up: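 Solubilized membranes from sonicated E. coli UB1005 were used. Binding to penicillin-binding proteins was measured as inhibition of [14C]penicillin G binding.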

Assay [11] deals with T2, Penicillin-binding protein 1B (Escherichia coli K-12) (UniProt P02919).
T2 sequence (whole entry): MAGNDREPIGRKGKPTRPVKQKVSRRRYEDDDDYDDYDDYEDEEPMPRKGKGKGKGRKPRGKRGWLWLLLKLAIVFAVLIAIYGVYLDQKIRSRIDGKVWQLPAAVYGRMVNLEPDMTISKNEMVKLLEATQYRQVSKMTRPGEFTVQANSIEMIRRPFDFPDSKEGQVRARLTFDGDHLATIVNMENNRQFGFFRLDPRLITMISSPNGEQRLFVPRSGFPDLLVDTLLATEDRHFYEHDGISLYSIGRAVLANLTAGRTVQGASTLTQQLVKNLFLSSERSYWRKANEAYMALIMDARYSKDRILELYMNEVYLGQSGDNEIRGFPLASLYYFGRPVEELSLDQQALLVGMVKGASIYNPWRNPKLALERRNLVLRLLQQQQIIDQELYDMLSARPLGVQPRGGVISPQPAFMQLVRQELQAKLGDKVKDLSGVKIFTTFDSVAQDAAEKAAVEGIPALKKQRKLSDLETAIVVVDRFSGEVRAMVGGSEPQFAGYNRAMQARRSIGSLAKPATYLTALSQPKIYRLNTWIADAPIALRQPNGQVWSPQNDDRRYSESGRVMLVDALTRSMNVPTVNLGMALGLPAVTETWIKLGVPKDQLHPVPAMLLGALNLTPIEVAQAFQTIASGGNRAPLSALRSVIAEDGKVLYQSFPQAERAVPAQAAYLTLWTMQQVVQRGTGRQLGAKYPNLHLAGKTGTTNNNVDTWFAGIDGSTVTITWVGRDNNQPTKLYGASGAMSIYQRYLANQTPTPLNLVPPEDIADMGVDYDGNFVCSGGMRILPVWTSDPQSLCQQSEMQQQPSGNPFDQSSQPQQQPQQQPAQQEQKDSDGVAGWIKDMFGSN
In words: Affinity for penicillin binding protein 1b of Escherichia coli UB1005 (DC0) was evaluated. Further details: unit not given here. Summed up: (§3)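 Solubilised membranes from sonicated E. coli UB1005 served as the binding-protein source. Binding was read as inhibition of [14C]penicillin G binding.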

The target of assay [12] is T3, Peptidoglycan D,D-transpeptidase MrdA (Escherichia coli K-12) (UniProt P0AD65).
T3 sequence (whole entry): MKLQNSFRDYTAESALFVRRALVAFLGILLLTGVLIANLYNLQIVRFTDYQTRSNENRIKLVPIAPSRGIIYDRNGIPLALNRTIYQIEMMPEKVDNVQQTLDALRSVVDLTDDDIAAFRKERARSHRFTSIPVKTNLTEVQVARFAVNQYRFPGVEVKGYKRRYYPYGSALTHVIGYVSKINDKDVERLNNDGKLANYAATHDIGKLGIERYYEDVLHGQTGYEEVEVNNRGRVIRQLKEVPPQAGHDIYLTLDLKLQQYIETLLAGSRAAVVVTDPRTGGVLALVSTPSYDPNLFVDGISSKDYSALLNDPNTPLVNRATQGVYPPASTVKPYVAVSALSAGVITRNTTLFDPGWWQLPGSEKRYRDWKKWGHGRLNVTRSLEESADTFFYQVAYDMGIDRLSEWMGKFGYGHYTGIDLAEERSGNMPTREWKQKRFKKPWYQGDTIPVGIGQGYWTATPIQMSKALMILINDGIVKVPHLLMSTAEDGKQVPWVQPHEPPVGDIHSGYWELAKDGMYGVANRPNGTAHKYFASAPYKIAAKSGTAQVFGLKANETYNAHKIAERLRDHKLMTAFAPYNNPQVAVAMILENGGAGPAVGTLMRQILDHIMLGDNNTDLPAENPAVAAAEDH
The assay can be described thus: Affinity for penicillin binding protein 2 of Escherichia coli UB1005 (DC0) was evaluated. Details: unit not given here. The gist of the method: as §3

For a further assay, the system named is Escherichia coli. In words: Minimum inhibitory concentration against E. coli UB1005 (DC0).

We go through two molecules from ChEMBL document CHEMBL1127320, “Dual-action cephalosporins incorporating a 3'-tertiary-amine-linked quinolone” (J Med Chem, 1994).

One may read the ED50 as the dose that gives a 50% effect, or the effect in half of the subjects.

Structures are written as SMILES. Values after ≈ are worked out from the molar mass of the structure shown.

Regarding `O=C(O)c1cn(C2CC2)c2cc(N3CCNCC3)c(F)cc2c1=O` [CIPROFLOXACIN], the MIC against Citrobacter freundii came out at 0.031 µg/mL (≈ 0.0936 µM); in the assay on Enterococcus faecalis, 1 µg/mL (≈ 3.02 µM); in the assay on Klebsiella pneumoniae [2], 0.25 µg/mL (≈ 0.754 µM); against Micrococcus luteus, 2 µg/mL (≈ 6.04 µM); against Proteus mirabilis, 0.063 µg/mL (≈ 0.19 µM); against Serratia marcescens [3], 0.063 µg/mL (≈ 0.19 µM). The MIC in the assay with Staphylococcus aureus [6] is 0.5 µg/mL (≈ 1.51 µM); in the assay on Staphylococcus aureus [7] it was 0.25 µg/mL (≈ 0.754 µM); against Streptococcus pneumoniae [8], 1 µg/mL (≈ 3.02 µM); in the assay on Streptococcus pyogenes, 0.5 µg/mL (≈ 1.51 µM). For the same molecule, the ED50 is 1 mg/kg with Klebsiella pneumoniae [1]; 4 mg/kg in the assay with Pseudomonas aeruginosa; greater than 100 mg/kg in the assay on Streptococcus pneumoniae [4]; less than 0.5 mg/kg in the assay on Serratia marcescens [5]; 3 mg/kg with Staphylococcus aureus [9].

Consider `CCN1CCN(C(=O)N[C@@H](C(=O)N[C@@H]2C(=O)N3C(C(=O)O)=C(CSc4nnnn4C)CS[C@H]23)c2ccc(O)cc2)C(=O)C1=O`, for which the values for the Binding affinity in assay [10], in assay [11] and in assay [12] were 10, 10 and 2, respectively. This molecule registered an MIC against Escherichia coli of 0.031 µg/mL (≈ 0.048 µM).
